In ChEMBL document CHEMBL1125355, “Novel non-cross resistant diaminoanthraquinones as potential chemotherapeutic agents” (J Med Chem, 1992):

What was measured:
[1] = system: RPMI-8226; assay: In vitro inhibition of tumor cell growth in the human myeloma 8226 system.; assay type: functional, cell-based
Procedure, shortened: (§1)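 Cells trypsinized, seeded at 7500 cells/well, attached overnight. Serially diluted agent added to quadruplicate cultures; 24 h at 37 °C, 5% CO2, with [3H]thymidine 0.5 μCi/well during the last 4 h. Incorporation counted by scintillation; percent of media-only control from mean CPM. IC50 by linear forecast on a percent control vs log concentration plot.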

[2] = system: RPMI-8226; assay: In vitro inhibition of tumor cell growth in the human myeloma 8226/ADR system.; assay type: functional, cell-based; procedure, shortened: as §1
[3] = system: MCF7; assay: In vitro inhibition of tumor cell growth in the human mammary carcinoma MCF-7/ADR system.; assay type: functional, cell-based; procedure, shortened: as §1
[4] = system: MCF7; assay: In vitro inhibition of tumor cell growth in the human mammary tumor MCF-7 system; assay type: functional, cell-based; procedure, shortened: as §1
[5] = species on record: Homo sapiens; assay: Tumor-specific activity against human gastric tumor type at 0.5 ug/mL concentration after 1 hr exposure time; Activity= no of responses/ no tested,1/1; assay type: functional, Stomach
[6] = species on record: Homo sapiens; assay: Tumor-specific activity against human gastric tumor type at 5 ug/mL concentration after 1 hr exposure time; Activity= no of responses/ no tested,1/1; assay type: functional, Stomach
[7] = species on record: Homo sapiens; assay: Tumor-specific activity against human gastric tumor type at 50 ug/mL concentration after 1 hr exposure time; Activity= no of responses/ no tested,1/1; assay type: functional, Stomach
[8] = species on record: Homo sapiens; assay: Tumor-specific activity against human breast tumor type at 0.5 ug/mL concentration after 1 hr exposure time; Activity= no of responses/ no tested,0/2; assay type: functional
[9] = species on record: Homo sapiens; assay: Tumor-specific activity against human breast tumor type at 5 ug/mL concentration after 1 hr exposure time; Activity= no of responses/ no tested,1/2; assay type: functional
[10] = species on record: Homo sapiens; assay: Tumor-specific activity against human breast tumor type at 50 ug/mL concentration after 1 hr exposure time; Activity= no of responses/ no tested,1/2; assay type: functional
[11] = species on record: Homo sapiens; assay: Tumor-specific activity against human ovary tumor type at 0.5 ug/mL concentration after 1 hr exposure time; Activity= no of responses/ no tested,2/2; assay type: functional, Female gonad
[12] = species on record: Homo sapiens; assay: Tumor-specific activity against human ovary tumor type at 5 ug/mL concentration after 1 h exposure time; Activity= no of responses/ no tested,2/2; assay type: functional, Female gonad
[13] = species on record: Homo sapiens; assay: Tumor-specific activity against human ovary tumor type at 50 ug/mL concentration after 1 hr exposure time; Activity= no of responses/ no tested,2/2; assay type: functional, Female gonad
[14] = species on record: Homo sapiens; assay: Tumor-specific activity against human colon tumor type at 5 ug/mL concentration after 1 hr exposure time; Activity= no of responses/ no tested,4/5; assay type: functional
[15] = species on record: Homo sapiens; assay: Tumor-specific activity against human colon tumor type at 50 ug/mL concentration after 1 hr exposure time; Activity= no of responses/ no tested,4/5; assay type: functional
[16] = species on record: Homo sapiens; assay: Tumor-specific activity against human total tumor type at 0.5 ug/mL concentration after 1 hr exposure time; Activity= no of responses/ no tested,4/10; assay type: functional
[17] = species on record: Homo sapiens; assay: Tumor-specific activity against human total tumor type at 5 ug/mL concentration after 1 hr exposure time; Activity= no of responses/ no tested,8/10; assay type: functional
[18] = species on record: Homo sapiens; assay: Tumor-specific activity against human colon tumor type at 0.5 ug/mL concentration after 1 hr exposure time; Activity= no of responses/ no tested,[…]; assay type: functional
[19] = species on record: Homo sapiens; assay: Tumor-specific activity against human total tumor type at 50 ug/mL concentration after 1 hr exposure time; Activity= no of responses/ no tested,8/10; assay type: functional
[20] = species on record: Homo sapiens; assay: Compound was tested in vitro for activity in a human tumor cloning system at 0.5 ug/mL concentration after 1 hr exposure time; assay type: functional
Procedure, shortened: (§2)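 Human tumor cloning assay on single-cell suspensions from patient solid tumors and effusions. Cells were exposed for 1 h at 37 °C in McCoy's 5A with 10% heat-inactivated FCS, washed twice, then plated at 5×10^5 cells/mL in 0.3% agar CMRL 1066 over a feeder layer. Colonies (>50 cells) were counted around day 14. A run was evaluable with ≥20 control colonies and under 30% survival with 200 μg/mL vanadate.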

[21] = species on record: Homo sapiens; assay: Compound was tested in vitro for activity in a human tumor cloning system at 0.5 ug/mL concentration after continuous exposure time; assay type: functional
Procedure, shortened: (§3)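 Human tumor cloning assay on single-cell suspensions from patient solid tumors and effusions. Drug from DMSO stock was mixed into 0.3% agar CMRL 1066 with the cells, at 5×10^5 cells/mL over a feeder layer, and left for continuous exposure. Colonies (>50 cells) were counted around day 14 by inverted microscope. A run was evaluable with ≥20 control colonies and under 30% survival with 200 μg/mL vanadate.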

[22] = species on record: Homo sapiens; assay: Compound was tested in vitro for activity in a human tumor cloning system at 5 ug/mL concentration after 1 hr exposure time; assay type: functional; procedure, shortened: as §2
[23] = species on record: Homo sapiens; assay: Compound was tested in vitro for activity in a human tumor cloning system at 5 ug/mL concentration after continuous exposure time; assay type: functional; procedure, shortened: as §3
[24] = species on record: Homo sapiens; assay: Compound was tested in vitro for activity in a human tumor cloning system at 50 ug/mL concentration after 1 hr exposure time; assay type: functional; procedure, shortened: as §2
[25] = species on record: Homo sapiens; assay: Compound was tested in vitro for activity in a human tumor cloning system at 50 ug/mL concentration after continuous exposure time; assay type: functional; procedure, shortened: as §3
[26] = species on record: Homo sapiens; assay: Tumor-specific activity against human gastric tumor type at 0.5 ug/mL concentration after 1 hr exposure time; Activity= no of responses/ no tested, 1/1; assay type: functional, Stomach
[27] = species on record: Homo sapiens; assay: Tumor-specific activity against human gastric tumor type at 5 ug/mL concentration after 1 hr exposure time; Activity= no of responses/ no tested, 2/2; assay type: functional, Stomach
[28] = species on record: Homo sapiens; assay: Tumor-specific activity against human gastric tumor type at 50 ug/mL concentration after 1 hr exposure time; Activity= no of responses/ no tested, 1/1; assay type: functional, Stomach
[29] = species on record: Homo sapiens; assay: Tumor-specific activity against human breast tumor type at 0.5 ug/mL concentration after 1 hr exposure time; Activity= no of responses/ no tested, 0/1; assay type: functional
[30] = species on record: Homo sapiens; assay: Tumor-specific activity against human breast tumor type at 5 ug/mL concentration after 1 hr exposure time; Activity= no of responses/ no tested, […]; assay type: functional
[31] = species on record: Homo sapiens; assay: Tumor-specific activity against human breast tumor type at 50 ug/mL concentration after 1 hr exposure time; Activity= no of responses/ no tested, […]; assay type: functional
[32] = species on record: Homo sapiens; assay: Tumor-specific activity against human lung, non-small cell tumor type at 0.5 ug/mL concentration after 1 hr exposure time; Activity= no of responses/ no of evaluable, 0/1; assay type: functional
[33] = species on record: Homo sapiens; assay: Tumor-specific activity against human ovary tumor type at 0.5 ug/mL concentration after 1 hr exposure time; Activity= no of responses/ no tested, 1/2; assay type: functional, Female gonad
[34] = species on record: Homo sapiens; assay: Tumor-specific activity against human ovary tumor type at 5 ug/mL concentration after 1 hr exposure time; Activity= no of responses/ no tested, 1/1; assay type: functional, Female gonad
[35] = species on record: Homo sapiens; assay: Tumor-specific activity against human ovary tumor type at 50 ug/mL concentration after 1 hr exposure time; Activity= no of responses/ no tested, 1/1; assay type: functional, Female gonad
[36] = species on record: Homo sapiens; assay: Tumor-specific activity against human total tumor type at 0.5 ug/mL concentration after 1 hr exposure time; Activity= no of responses/ no tested, 2/5; assay type: functional
[37] = species on record: Homo sapiens; assay: Tumor-specific activity against human total tumor type at 50 ug/mL concentration after 1 h exposure time; Activity= no of responses/ no tested, 5/5; assay type: functional
[38] = species on record: Homo sapiens; assay: Tumor-specific activity against human lung, non-small cell tumor type at 50 ug/mL concentration after 1 hr exposure time; Activity= no of responses/ no of evaluable, […]; assay type: functional
[39] = species on record: Homo sapiens; assay: Tumor-specific activity against human total tumor type at 5 ug/mL concentration after 1 hr exposure time; Activity= no of responses/ no tested, 4/5

Question: Which results are given for `O=C1c2ccccc2C(=O)c2c(NCC(O)CNCc3ccccc3)ccc(NCC(O)CCl)c21` (centres undefined)?
Answer: IC50 [1]: 11100 nM; IC50 [2]: 14300 nM; IC50 [3]: 12400 nM; IC50 [4]: 8200 nM

Question: Which results are given for `CCN(CC)CC(O)CNc1ccc(NCC2CO2)c2c1C(=O)c1ccccc1C2=O.O=C(O)/C=C/C(=O)O` (centres undefined)?
Answer: IC50 [1]: 10 nM; IC50 [2]: 9 nM; Activity [5]: 1; Activity [6]: 1; Activity [7]: 1; Activity [8]: 0; Activity [9]: 1; Activity [10]: 1; Activity [11]: 2; Activity [12]: 2; Activity [13]: 2; Activity [14]: 4; Activity [15]: 4; Activity [16]: 4; Activity [17]: 8; Activity [18]: 1; Activity [19]: 8; % responders at 0.5 µg/mL [20]: 40%; % responders at 0.5 µg/mL [21]: 89%; % responders at 5 µg/mL [22]: 80%; % responders at 5 µg/mL [23]: 89%; % responders at 50 µg/mL [24]: 80%; % responders at 50 µg/mL [25]: 100%; IC50 [3]: 20 nM; IC50 [4]: 40 nM

Question: Which IC50 [1] does the source give for `CCN(CC)CC(O)CNc1ccc(NCC(O)CCl)c2c1C(=O)c1ccccc1C2=O` (centres undefined) here?
Answer: 210 nM

Question: And the IC50 [2]?
Answer: 70 nM

Question: And the Activity [26]?
Answer: 1

Question: And the Activity [27]?
Answer: 1

Question: What about the Activity [28] of the same molecule?
Answer: 1

Question: What about the Activity [29] of the same molecule?
Answer: 0

Question: What about the Activity [30] of the same molecule?
Answer: 0

Question: What about the Activity [31] of the same molecule?
Answer: 1

Question: What about the Activity [32] of the same molecule?
Answer: 0

Question: And the Activity [33]?
Answer: 1

Question: And the Activity [34]?
Answer: 2

Question: What about the Activity [35] of the same molecule?
Answer: 2

Question: And the Activity [36]?
Answer: 2

Question: And the Activity [37]?
Answer: 5

Question: And the % responders at 0.5 µg/mL [20]?
Answer: 40%

Question: And the % responders at 0.5 µg/mL [21]?
Answer: 50%

Question: What about the % responders at 5 µg/mL [22] of the same molecule?
Answer: 80%

Question: And the % responders at 5 µg/mL [23]?
Answer: 100%

Question: And the % responders at 50 µg/mL [24]?
Answer: 100%

Question: And the % responders at 50 µg/mL [25]?
Answer: 100%

Question: And the Activity [38]?
Answer: 1

Question: What about the IC50 [3] of the same molecule?
Answer: 720 nM

Question: And the IC50 [4]?
Answer: 430 nM

Question: And the Activity [39]?
Answer: 4

Question: What does the source list for `CCCNCC(O)CNc1ccc(NCC(O)CCl)c2c1C(=O)c1ccccc1C2=O` (centres undefined)?
Answer: IC50 [1]: 9600 nM; IC50 [2]: 12500 nM; IC50 [3]: 8700 nM; IC50 [4]: 3450 nM

Question: With `O=C1c2c(O)ccc(O)c2C(=O)c2c(NCCNCCO)ccc(NCCNCCO)c21` [MITOXANTRONE] as the molecule, how does the IC50 [1] read?
Answer: 30 nM

Question: What about the IC50 [2] of the same molecule?
Answer: 180 nM

Question: And the IC50 [3]?
Answer: 4000 nM

Question: And the IC50 [4]?
Answer: 5 nM

Question: `COc1cccc2c1C(=O)c1c(O)c3c(c(O)c1C2=O)C[C@@](O)(C(=O)CO)C[C@@H]3O[C@H]1C[C@H](N)[C@H](O)[C@H](C)O1` [DOXORUBICIN] was tested. Which IC50 [1] did it give?
Answer: 33 nM

Question: And the IC50 [2]?
Answer: 560 nM

Question: With `CCN(CC)CC(O)CNc1ccc(N)c2c1C(=O)c1ccccc1C2=O` (centres undefined) as the molecule, how does the IC50 [4] read?
Answer: 6000 nM
